Laboratory results reported in ChEMBL document CHEMBL1132401, “Glycosylation of fluoroquinolones through direct and oxygenated polymethylene linkages as a sugar-mediated active transport system for antimicrobials” (1999).
In brackets after ≈: the same amount, converted by molar mass.

Legend:
[1] = tested on: Staphylococcus epidermidis; test: Minimum concentration required to prevent the growth of multiply resistant Staphylococcus epidermidis (MRSE) coag.-neg. Staph. A0244; type: functional
Method in brief: (§1)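 Agar dilution susceptibility testing per NCCLS guidelines against resistant clinical isolates, with nonresistant ATCC stock strains run as controls. Plates were read at 19–24 h of incubation. MIC reported in µg/mL.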

Listeria monocytogenes [2] = test: Minimum concentration required to prevent the growth of Listeria monocytogenes strain A0182; type: functional
Method in brief: (§2)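 Agar dilution susceptibility testing per NCCLS guidelines, covering clinical isolates (including resistant phenotypes) and nonresistant ATCC stock strains as controls. Plates read after 19–24 h of incubation. MIC reported in μg/mL.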

Enterococcus faecium [3] = test: Minimum concentration required to prevent the growth of vancomycin resistant (VanB) Enterococcus faecium strain A1087; type: functional; conditions: Enterococcus faecium; read-out: MIC; method in brief: as §1
Escherichia coli [4] = test: Minimum concentration required to prevent the growth of nonresistant stock Escherichia coli strain 25922 from American Type Culture Collection (ATCC); type: functional; conditions: ATCC25922; method in brief: as §2
Enterococcus faecalis [5] = test: Minimum concentration required to prevent the growth of high level gentamicin and beta- lactamase resistant (HLGR, BLA+) Enterococcus faecalis strain A0090; type: functional; method in brief: as §1
Staphylococcus aureus [6] = test: Minimum concentration required to prevent the growth of multiply resistant (MRSA) Staphylococcus aureus strain A0171; type: functional; method in brief: as §1
Escherichia coli [7] = test: Minimum concentration required to prevent the growth of cipro resistant (Cipro-R) Escherichia coli strain A3228; type: functional; method in brief: as §2
Staphylococcus aureus [8] = test: Minimum concentration required to prevent the growth of multiply resistant (MRSA) and cipro resistant (Cipro-R) Staphylococcus aureus strain A2043; type: functional; method in brief: as §1
Enterococcus faecalis [9] = test: Minimum concentration required to prevent the growth of vancomycin resistant (VanA) Enterococcus faecalis strain A0402; type: functional; conditions: Enterococcus faecalis; read-out: MIC; method in brief: as §1
Enterococcus faecalis [10] = test: Minimum concentration required to prevent the growth of vancomycin resistant (VanB) Enterococcus faecalis strain A1081; type: functional; conditions: Enterococcus faecalis; read-out: MIC; method in brief: as §1
Escherichia coli [11] = test: Minimum concentration required to prevent the growth of cipro resistant (Cipro-R) Escherichia coli strain AA; type: functional; method in brief: as §2
Staphylococcus aureus [12] = test: Minimum concentration required to prevent the growth of multiply resistant (MRSA) Staphylococcus aureus strain A0170; type: functional; method in brief: as §1
[13] = tested on: Staphylococcus epidermidis; test: Minimum concentration required to prevent the growth of multiply resistant Staphylococcus epidermidis (MRSE) coag.-neg. Staph. A0245; type: functional; method in brief: as §1
Klebsiella oxytoca = test: Minimum concentration required to prevent the growth of cipro resistant (Cipro-R) Klebsiella oxytoca strain A3530
Pseudomonas aeruginosa [14] = test: Minimum concentration required to prevent the growth of Pseudomonas aeruginosa strain 28245; type: functional; method in brief: as §2
Enterococcus faecalis [15] = test: Minimum concentration required to prevent the growth of nonresistant stock strain Enterococcus faecalis 51299 from American Type Culture Collection (ATCC); type: functional; conditions: Enterococcus faecalis; read-out: MIC; method in brief: as §1
Klebsiella pneumoniae = test: Minimum concentration required to prevent the growth of cipro resistant (Cipro-I) Klebsiella pneumoniae strain AM; type: functional; method in brief: as §1
Enterococcus faecalis [16] = test: Minimum concentration required to prevent the growth of vancomycin resistant (VanB) Enterococcus faecalis strain A1079; type: functional; method in brief: as §1
Listeria monocytogenes [17] = test: Minimum concentration required to prevent the growth of Listeria monocytogenes strain A0183; type: functional; method in brief: as §2
Staphylococcus aureus [18] = test: Minimum concentration required to prevent the growth of nonresistant stock strain Staphylococcus aureus 29213 from American Type Culture Collection (ATCC)
[19] = tested on: Staphylococcus epidermidis; test: Minimum concentration required to prevent the growth of multiply resistant Staphylococcus epidermidis (MRSE) and cipro resistant (Cipro-R) coag.-neg. Staph. A0247
Staphylococcus aureus [20] = test: Minimum concentration required to prevent the growth of multiply resistant (MRSA) and cipro resistant (Cipro-R) Staphylococcus aureus strain A2800; type: functional; method in brief: as §1
Pseudomonas aeruginosa [21] = test: Minimum concentration required to prevent the growth of Pseudomonas aeruginosa strain 28215; type: functional; method in brief: as §2
Enterococcus faecalis [22] = test: Minimum concentration required to prevent the growth of vancomycin resistant (VanA) Enterococcus faecalis strain A0401; type: functional; conditions: Enterococcus faecalis; read-out: MIC; method in brief: as §1
Enterococcus faecium [23] = test: Minimum concentration required to prevent the growth of vancomycin resistant (VanB) Enterococcus faecium strain A0803; type: functional; conditions: Enterococcus faecium; read-out: MIC; method in brief: as §1
Enterococcus faecalis [24] = test: Minimum concentration required to prevent the growth of high level gentamicin and beta- lactamase resistant (HLGR, BLA+) Enterococcus faecalis strain A0089; type: functional; conditions: Enterococcus faecalis; read-out: MIC; method in brief: as §1
Enterococcus faecium [25] = test: Minimum concentration required to prevent the growth of nonresistant stock strain Enterococcus faecium 19434 from American Type Culture Collection (ATCC); type: functional; conditions: Enterococcus faecium; read-out: MIC; method in brief: as §2
Enterococcus faecalis [26] = test: Minimum concentration required to prevent the growth of nonresistant stock strain Enterococcus faecalis 29212 from American Type Culture Collection (ATCC); type: functional; method in brief: as §1
Escherichia coli [27] = test: Minimum concentration required to prevent the growth of cipro resistant (Cipro-R) Escherichia coli strain A3529; type: functional; method in brief: as §2
[28] = tested on: Staphylococcus epidermidis; test: Minimum concentration required to prevent the growth of multiply resistant Staphylococcus epidermidis (MRSE) and cipro resistant (Cipro-R) coag.-neg. Staph. A0248; type: functional; method in brief: as §1
[29] = tested on: Staphylococcus epidermidis; test: Minimum concentration required to prevent the growth of multiply resistant Staphylococcus epidermidis (MRSE) and cipro resistant (Cipro-R) coag.-neg. Staph. A0247; type: functional; method in brief: as §1

SMILES | MIC [1] | MIC (Listeria monocytogenes [2]) | MIC (Escherichia coli [4]) | MIC (Enterococcus faecalis [5]) | MIC (Staphylococcus aureus [6]) | MIC (Escherichia coli [7]) | MIC (Staphylococcus aureus [8]) | MIC (Enterococcus faecalis [9]) | MIC (Enterococcus faecalis [10]) | MIC (Escherichia coli [11]) | MIC (Staphylococcus aureus [12]) | MIC [13] | MIC (Klebsiella oxytoca) | MIC (Pseudomonas aeruginosa [14]) | MIC (Enterococcus faecalis [15]) | MIC (Klebsiella pneumoniae) | MIC (Enterococcus faecalis [16]) | MIC (Listeria monocytogenes [17]) | MIC (Staphylococcus aureus [18]) | MIC (Staphylococcus aureus [20]) | also measured
O=C(O)c1cn(C2CC2)c2cc(N3CCN(CCCO[C@@H]4O[C@@H](CO)[C@@H](O)[C@H](O)[C@@H]4O)CC3)c(F)cc2c1=O | 8 µg/mL (≈ 14.5 µM) | 8 µg/mL (≈ 14.5 µM) | 0.12 µg/mL (≈ 0.218 µM) | 4 µg/mL (≈ 7.25 µM) | 4 µg/mL (≈ 7.25 µM) | > 32 µg/mL | > 32 µg/mL | 8 µg/mL (≈ 14.5 µM) | 4 µg/mL (≈ 7.25 µM) | > 32 µg/mL | 4 µg/mL (≈ 7.25 µM) | 4 µg/mL (≈ 7.25 µM) | > 32 µg/mL | 32 µg/mL (≈ 58 µM) | 8 µg/mL (≈ 14.5 µM) | 16 µg/mL (≈ 29 µM) | 8 µg/mL (≈ 14.5 µM) | 8 µg/mL (≈ 14.5 µM) | 4 µg/mL (≈ 7.25 µM) | > 32 µg/mL | MIC (Enterococcus faecium [3]): 32 µg/mL (≈ 58 µM); MIC [19]: > 32 µg/mL; MIC (Pseudomonas aeruginosa [21]): 4 µg/mL (≈ 7.25 µM); MIC (Enterococcus faecalis [22]): 8 µg/mL (≈ 14.5 µM); MIC (Enterococcus faecium [23]): 16 µg/mL (≈ 29 µM); MIC (Enterococcus faecalis [24]): 8 µg/mL (≈ 14.5 µM); MIC (Enterococcus faecium [25]): > 32 µg/mL; MIC (Enterococcus faecalis [26]): 8 µg/mL (≈ 14.5 µM); MIC (Escherichia coli [27]): > 32 µg/mL; MIC [28]: > 32 µg/mL
O=C(O)c1cn(C2CC2)c2cc(N3CCN(CCO[C@@H]4O[C@@H](CO)[C@@H](O)[C@H](O)[C@@H]4O)CC3)c(F)cc2c1=O | 32 µg/mL (≈ 59.5 µM) | > 32 µg/mL | 2 µg/mL (≈ 3.72 µM) | 32 µg/mL (≈ 59.5 µM) | 8 µg/mL (≈ 14.9 µM) | > 32 µg/mL | > 32 µg/mL | 32 µg/mL (≈ 59.5 µM) | 16 µg/mL (≈ 29.8 µM) | > 32 µg/mL | 4 µg/mL (≈ 7.44 µM) | 16 µg/mL (≈ 29.8 µM) | > 32 µg/mL | > 32 µg/mL | 16 µg/mL (≈ 29.8 µM) | > 32 µg/mL | 32 µg/mL (≈ 59.5 µM) | > 32 µg/mL | 16 µg/mL (≈ 29.8 µM) | > 32 µg/mL | MIC [29]: > 32 µg/mL; MIC (Pseudomonas aeruginosa [21]): 32 µg/mL (≈ 59.5 µM); MIC (Enterococcus faecalis [22]): > 32 µg/mL; MIC (Enterococcus faecalis [24]): > 32 µg/mL; MIC (Enterococcus faecium [25]): > 32 µg/mL; MIC (Enterococcus faecalis [26]): 32 µg/mL (≈ 59.5 µM); MIC (Escherichia coli [27]): > 32 µg/mL; MIC [28]: > 32 µg/mL
O=C(O)c1cn(C2CC2)c2cc(N3CCN(CCCO[C@@H]4O[C@@H](CO)[C@H](O)[C@H](O)[C@@H]4O)CC3)c(F)cc2c1=O | 32 µg/mL (≈ 58 µM) | 32 µg/mL (≈ 58 µM) | 0.25 µg/mL (≈ 0.453 µM) | 16 µg/mL (≈ 29 µM) | 16 µg/mL (≈ 29 µM) | > 32 µg/mL | > 32 µg/mL | 32 µg/mL (≈ 58 µM) | 16 µg/mL (≈ 29 µM) | > 32 µg/mL | 8 µg/mL (≈ 14.5 µM) | 8 µg/mL (≈ 14.5 µM) | > 32 µg/mL | > 32 µg/mL | 16 µg/mL (≈ 29 µM) | > 32 µg/mL | 16 µg/mL (≈ 29 µM) | 32 µg/mL (≈ 58 µM) | 16 µg/mL (≈ 29 µM) | > 32 µg/mL | MIC [29]: > 32 µg/mL; MIC (Pseudomonas aeruginosa [21]): 16 µg/mL (≈ 29 µM); MIC (Enterococcus faecalis [22]): 32 µg/mL (≈ 58 µM); MIC (Enterococcus faecalis [24]): 32 µg/mL (≈ 58 µM); MIC (Enterococcus faecium [25]): > 32 µg/mL; MIC (Enterococcus faecalis [26]): 16 µg/mL (≈ 29 µM); MIC (Escherichia coli [27]): > 32 µg/mL; MIC [28]: > 32 µg/mL
O=C(O)c1cn(C2CC2)c2cc(N3CCN(CCO[C@@H]4O[C@@H](CO)[C@H](O)[C@H](O)[C@@H]4O)CC3)c(F)cc2c1=O | 32 µg/mL (≈ 59.5 µM) | > 32 µg/mL | 1 µg/mL (≈ 1.86 µM) | 32 µg/mL (≈ 59.5 µM) | 8 µg/mL (≈ 14.9 µM) | > 32 µg/mL | > 32 µg/mL | 32 µg/mL (≈ 59.5 µM) | 16 µg/mL (≈ 29.8 µM) | > 32 µg/mL | 8 µg/mL (≈ 14.9 µM) | 16 µg/mL (≈ 29.8 µM) | > 32 µg/mL | > 32 µg/mL | 32 µg/mL (≈ 59.5 µM) | > 32 µg/mL | 32 µg/mL (≈ 59.5 µM) | > 32 µg/mL | 8 µg/mL (≈ 14.9 µM) | > 32 µg/mL | MIC [29]: > 32 µg/mL; MIC (Pseudomonas aeruginosa [21]): 16 µg/mL (≈ 29.8 µM); MIC (Enterococcus faecalis [22]): > 32 µg/mL; MIC (Enterococcus faecalis [24]): > 32 µg/mL; MIC (Enterococcus faecium [25]): > 32 µg/mL; MIC (Enterococcus faecalis [26]): 32 µg/mL (≈ 59.5 µM); MIC (Escherichia coli [27]): > 32 µg/mL; MIC [28]: > 32 µg/mL
